ChEMBL document CHEMBL4813970, “Design, synthesis and evaluation of novel dimethylamino chalcone-O-alkylamines derivatives as potential multifunctional agents against Alzheimer's disease” (Eur J Med Chem, 2021)
pIC50: −log10 of the molar value.

Experiments:
[1] = Antioxidant activity of compound assessed as trolox equivalent antioxidant capacity by ORAC-FL assay; assay type: functional
Acetylcholinesterase [2] = target: T1, Acetylcholinesterase (Rattus norvegicus, UniProt P37136); experiment: Inhibition of rat cortex homogenate acetylcholinesterase by Ellman's method
T1 sequence (P37136 whole entry): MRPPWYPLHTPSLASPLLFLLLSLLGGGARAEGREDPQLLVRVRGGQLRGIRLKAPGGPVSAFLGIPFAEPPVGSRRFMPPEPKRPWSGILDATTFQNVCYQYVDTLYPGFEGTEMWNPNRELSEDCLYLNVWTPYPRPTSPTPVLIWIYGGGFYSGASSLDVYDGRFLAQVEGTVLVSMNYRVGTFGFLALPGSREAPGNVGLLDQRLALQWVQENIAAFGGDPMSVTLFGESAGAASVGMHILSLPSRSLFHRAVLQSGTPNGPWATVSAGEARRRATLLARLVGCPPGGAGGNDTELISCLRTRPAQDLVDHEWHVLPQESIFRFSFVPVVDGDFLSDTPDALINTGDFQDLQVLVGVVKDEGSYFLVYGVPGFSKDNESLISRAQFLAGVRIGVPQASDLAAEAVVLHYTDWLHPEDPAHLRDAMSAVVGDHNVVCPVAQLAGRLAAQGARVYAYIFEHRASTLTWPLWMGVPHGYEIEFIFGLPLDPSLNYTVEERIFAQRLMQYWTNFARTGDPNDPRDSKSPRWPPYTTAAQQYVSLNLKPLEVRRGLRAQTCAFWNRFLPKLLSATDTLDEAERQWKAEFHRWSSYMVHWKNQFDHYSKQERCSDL

Butyrylcholinesterase = Butyrylcholinesterase (Rattus norvegicus, UniProt Q9JKC1); experiment: Inhibition of rat serum BuChE by Ellman's method
Chain of Butyrylcholinesterase (Q9JKC1 whole entry): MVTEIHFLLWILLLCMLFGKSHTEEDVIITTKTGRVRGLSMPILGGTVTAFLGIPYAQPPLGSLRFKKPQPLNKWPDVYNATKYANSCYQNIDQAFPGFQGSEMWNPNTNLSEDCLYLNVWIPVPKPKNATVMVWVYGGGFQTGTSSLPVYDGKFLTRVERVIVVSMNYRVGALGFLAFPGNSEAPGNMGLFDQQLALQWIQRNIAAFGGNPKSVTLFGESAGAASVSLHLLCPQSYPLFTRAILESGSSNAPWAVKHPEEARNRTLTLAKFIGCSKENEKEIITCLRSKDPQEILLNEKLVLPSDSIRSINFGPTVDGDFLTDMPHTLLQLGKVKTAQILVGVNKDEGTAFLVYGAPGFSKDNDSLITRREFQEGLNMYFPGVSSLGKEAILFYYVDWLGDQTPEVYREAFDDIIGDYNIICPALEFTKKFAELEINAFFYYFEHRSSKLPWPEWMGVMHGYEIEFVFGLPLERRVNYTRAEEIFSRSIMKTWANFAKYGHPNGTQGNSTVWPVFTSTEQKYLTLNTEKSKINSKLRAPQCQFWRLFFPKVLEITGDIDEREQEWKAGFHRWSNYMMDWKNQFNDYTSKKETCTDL

Acetylcholinesterase [3] = target: Acetylcholinesterase (Electrophorus electricus, UniProt O42275); experiment: Inhibition of electric eel AChE using acetylthiocholine iodide as substrate by Ellman's method
Chain of Acetylcholinesterase (Electrophorus electricus, UniProt O42275) (O42275 whole entry): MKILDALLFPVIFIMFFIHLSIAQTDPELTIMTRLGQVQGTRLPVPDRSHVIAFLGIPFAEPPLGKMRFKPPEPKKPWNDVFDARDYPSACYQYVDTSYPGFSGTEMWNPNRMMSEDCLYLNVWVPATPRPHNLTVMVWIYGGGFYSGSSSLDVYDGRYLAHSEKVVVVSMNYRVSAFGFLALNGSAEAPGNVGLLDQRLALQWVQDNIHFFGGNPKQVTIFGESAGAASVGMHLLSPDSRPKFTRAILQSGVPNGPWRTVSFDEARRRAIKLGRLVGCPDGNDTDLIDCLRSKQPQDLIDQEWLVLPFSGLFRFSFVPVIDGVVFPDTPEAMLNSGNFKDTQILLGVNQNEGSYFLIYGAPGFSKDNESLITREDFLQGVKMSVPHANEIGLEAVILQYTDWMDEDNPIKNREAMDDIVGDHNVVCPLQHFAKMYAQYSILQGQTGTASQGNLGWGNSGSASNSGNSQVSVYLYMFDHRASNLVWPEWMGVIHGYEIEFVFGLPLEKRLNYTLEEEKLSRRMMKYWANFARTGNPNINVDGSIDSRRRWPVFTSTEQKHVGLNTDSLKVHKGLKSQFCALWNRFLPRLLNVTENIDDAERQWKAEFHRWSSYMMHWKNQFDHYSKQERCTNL

[4] = target: T2, Amine oxidase [flavin-containing] B (Homo sapiens, UniProt P27338); experiment: Inhibition of human recombinant MAO-B by multimode plate reader assay
T2 sequence (P27338 whole entry): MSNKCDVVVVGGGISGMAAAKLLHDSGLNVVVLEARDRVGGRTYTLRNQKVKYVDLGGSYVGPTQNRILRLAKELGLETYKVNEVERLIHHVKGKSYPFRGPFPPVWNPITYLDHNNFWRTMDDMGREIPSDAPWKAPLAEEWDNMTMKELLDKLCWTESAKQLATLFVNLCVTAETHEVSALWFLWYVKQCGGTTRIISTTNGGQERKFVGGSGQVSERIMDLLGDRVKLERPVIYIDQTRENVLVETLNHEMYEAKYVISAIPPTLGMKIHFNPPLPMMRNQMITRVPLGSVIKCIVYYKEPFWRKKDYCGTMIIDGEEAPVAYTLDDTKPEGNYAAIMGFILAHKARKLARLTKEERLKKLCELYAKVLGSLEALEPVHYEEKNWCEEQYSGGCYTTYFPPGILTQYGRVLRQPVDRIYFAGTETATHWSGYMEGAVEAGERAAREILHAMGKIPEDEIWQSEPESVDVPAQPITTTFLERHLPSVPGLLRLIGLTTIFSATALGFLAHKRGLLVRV

[5] = target: T3, Amine oxidase [flavin-containing] A (Homo sapiens, UniProt P21397); experiment: Inhibition of human recombinant MAO-A by multimode plate reader assay
T3 sequence (P21397 whole entry): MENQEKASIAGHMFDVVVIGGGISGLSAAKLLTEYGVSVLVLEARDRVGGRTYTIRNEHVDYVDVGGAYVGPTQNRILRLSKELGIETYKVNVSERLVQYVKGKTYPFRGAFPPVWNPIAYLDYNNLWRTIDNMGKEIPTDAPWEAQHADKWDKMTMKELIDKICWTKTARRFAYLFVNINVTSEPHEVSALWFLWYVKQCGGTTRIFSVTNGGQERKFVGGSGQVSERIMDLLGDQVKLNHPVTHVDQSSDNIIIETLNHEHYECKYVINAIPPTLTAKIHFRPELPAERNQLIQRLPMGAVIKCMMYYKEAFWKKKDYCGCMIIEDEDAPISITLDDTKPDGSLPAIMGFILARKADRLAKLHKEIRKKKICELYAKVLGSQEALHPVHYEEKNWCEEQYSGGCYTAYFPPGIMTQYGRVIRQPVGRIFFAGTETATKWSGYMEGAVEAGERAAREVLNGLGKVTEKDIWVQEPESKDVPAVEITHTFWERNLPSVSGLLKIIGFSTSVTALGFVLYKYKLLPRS

Homo sapiens = organism: Homo sapiens; experiment: Selectivity index, ratio of IC50 for recombinant human MAO-A to IC50 for recombinant human MAO-B
Summary of the method: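 Selectivity index taken as IC50(hMAO-A)/IC50(hMAO-B). IC50 values are mean ± SEM from three experiments.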

[6] = target: T4, Amyloid-beta precursor protein (Homo sapiens, UniProt P05067); experiment: Inhibition of self-induced amyloid beta (1 to 42) (unknown origin) aggregation at 25 uM by T-fluorescence assay relative to control
T4 sequence (P05067 whole entry): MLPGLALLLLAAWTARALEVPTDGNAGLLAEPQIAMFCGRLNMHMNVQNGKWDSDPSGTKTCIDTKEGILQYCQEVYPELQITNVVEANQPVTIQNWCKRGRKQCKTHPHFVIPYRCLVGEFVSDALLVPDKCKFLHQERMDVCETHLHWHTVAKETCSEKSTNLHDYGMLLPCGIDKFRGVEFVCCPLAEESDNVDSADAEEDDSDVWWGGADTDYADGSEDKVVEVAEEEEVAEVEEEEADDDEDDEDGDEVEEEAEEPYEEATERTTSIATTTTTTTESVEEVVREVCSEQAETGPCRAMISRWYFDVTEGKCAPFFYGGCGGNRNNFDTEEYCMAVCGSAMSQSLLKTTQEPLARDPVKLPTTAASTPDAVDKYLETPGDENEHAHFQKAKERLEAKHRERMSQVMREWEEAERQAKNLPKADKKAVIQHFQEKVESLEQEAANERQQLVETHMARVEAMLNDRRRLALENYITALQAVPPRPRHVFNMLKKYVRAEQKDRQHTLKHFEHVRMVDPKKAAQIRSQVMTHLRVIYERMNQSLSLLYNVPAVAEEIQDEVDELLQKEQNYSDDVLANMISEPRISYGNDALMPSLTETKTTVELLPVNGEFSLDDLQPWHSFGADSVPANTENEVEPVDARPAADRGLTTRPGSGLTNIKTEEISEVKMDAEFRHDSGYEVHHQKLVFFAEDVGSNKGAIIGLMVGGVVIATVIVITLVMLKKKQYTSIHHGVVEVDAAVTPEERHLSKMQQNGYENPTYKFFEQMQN
Summary of the method: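 Self-induced Aβ1-42 aggregation measured by ThT fluorescence, excitation 446 nm and emission 490 nm. Compound and Aβ1-42 each at 25 μM. Run in triplicate. Values are mean of three independent experiments.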

[7] = target: T4, Amyloid-beta precursor protein; experiment: Disaggregation of self-induced amyloid beta (1 to 42) (unknown origin) at 25 uM measured by Thioflavin T based fluorometric assay relative to control
[8] = target: T4, Amyloid-beta precursor protein; experiment: Inhibition of self-induced amyloid beta (1 to 42) (unknown origin) aggregation by T-fluorescence assay relative to control; conditions: for pIC50: read-out: IC50
Summary of the method: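 IC50 by ThT fluorescence (excitation 446 nm, emission 490 nm). Computed only where inhibition of self-induced Aβ1-42 aggregation at 25 μM exceeded 90%. Triplicate; mean of three independent experiments.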

[9] = target: T4, Amyloid-beta precursor protein; experiment: Inhibition of Cu2+ induced amyloid beta (1 to 42 residues) (unknown origin) aggregation at 25 uM by thioflavin-T fluorescence method relative to control
[10] = target: T4, Amyloid-beta precursor protein; experiment: Disaggregation of Cu2+ induced amyloid beta (1 to 42 residues) (unknown origin) aggregation at 25 uM by thioflavin-T fluorescence method relative to control

Structure (SMILES) | Activity [1] | pIC50 (Acetylcholinesterase [2]) | pIC50 (Butyrylcholinesterase) | pIC50 (Acetylcholinesterase [3]) | pIC50 [4] | pIC50 [5] | Selectivity Index (Homo sapiens) | inhibition [6] [%] | Activity [7] [%] | pIC50 [8] | inhibition [9] [%] | Activity [10] [%] | IC50 [8]
COc1ccc(C(=O)/C=C/c2ccc(N(C)C)cc2)c(O)c1 | 1.2 | < 3.30 | < 3.30 | < 3.30 | 6.68 | 5.12 | 36.3 | 59.7 | – | – | – | – | –
CCN(CCCCOc1ccc(/C=C/C(=O)c2ccc(N(C)C)cc2O)cc1)Cc1ccccc1N(C)C | 1.5 | – | < 3.30 | 5.52 | 5.37 | 4.91 | 2.9 | 75.8 | – | – | – | – | –
CCN(CCCOc1ccc(C(=O)/C=C/c2ccccc2)c(O)c1)Cc1ccccc1N(C)C | 1.3 | 6.51 | < 3.30 | 5.70 | 6.10 | 4.17 | 84.4 | 23 | – | – | – | – | –
CN(C)c1ccc(/C=C/C(=O)c2ccc(N(C)C)cc2O)cc1 | 1.7 | < 3.30 | < 3.30 | < 3.30 | 4.92 | 4.32 | 4 | 64.3 | – | – | – | – | –
CCN(CCCCOc1ccc(/C=C/C(=O)c2ccc(N(C)C)cc2O)cc1)Cc1ccccc1OC | 1.6 | 6.15 | < 3.30 | 5.79 | 5.34 | 5.04 | 2 | 70.1 | – | – | – | – | –
CCN(CCCCCCOc1ccc(C(=O)/C=C/c2ccc(N(C)C)cc2)c(O)c1)Cc1ccc(N(C)C)cc1 | 1.4 | 5.86 | < 3.30 | 5.10 | 5.64 | 4.27 | 23.3 | – | 95 | 5.86 | 95.6 | 84.4 | –
CCN(CCCCOc1ccc(C(=O)/C=C/c2ccc(N(C)C)cc2)c(O)c1)Cc1ccccc1OC | 1.4 | 6.19 | < 3.30 | 5.39 | 5.96 | 4.56 | 25 | – | 99.7 | 5.83 | 91.9 | 73 | –
CCN(CCCCOc1ccc(C(=O)/C=C/c2ccc(N(C)C)cc2)c(O)c1)Cc1ccccc1 | 1.5 | 5.86 | 3.69 | 5.37 | 5.05 | 4.11 | 8.7 | – | 97.2 | 5.42 | 93.9 | 82.1 | –
COc1ccc(/C=C/C(=O)c2ccc(N(C)C)cc2O)cc1 | 1.5 | < 3.30 | < 3.30 | < 3.30 | 4.88 | 4.37 | 3.2 | 36.1 | – | – | – | – | –
CCN(CCCCCCOc1ccc(C(=O)/C=C/c2ccc(N(C)C)cc2)c(O)c1)Cc1ccccc1OC | 1.4 | 6.25 | < 3.30 | 5.29 | 6.15 | 4.27 | 77.6 | – | 92.6 | 5.83 | 93.2 | 85.6 | –
CCN(CCCOc1ccc(C(=O)/C=C/c2ccc(N(C)C)cc2)c(O)c1)Cc1ccc(N(C)C)cc1 | 1.3 | 5.61 | < 3.30 | 5.21 | 4.86 | 4.24 | 4.2 | – | 73.7 | 5.88 | 95 | 77.6 | –
CCN(CCCOc1ccc(C(=O)/C=C/c2ccc(N(C)C)cc2)c(O)c1)Cc1ccccc1 | 1.6 | 5.84 | < 3.30 | 5.30 | 4.88 | 4.08 | 6.3 | – | 97.5 | 5.77 | 91.9 | 73.8 | –
CCN(CCCOc1ccc(C(=O)/C=C/c2ccc(N(C)C)cc2)c(O)c1)Cc1ccccc1OC | 1.5 | 6.20 | < 3.30 | 5.28 | 4.97 | 4.58 | 2.4 | – | 98.1 | 5.45 | 95.2 | 74.8 | –
CCN(CCCCCCOc1ccc(C(=O)/C=C/c2ccc(N(C)C)cc2)c(O)c1)Cc1ccccc1 | 1.4 | 5.40 | < 3.30 | 5.44 | 5.68 | 4.50 | 15 | – | 84.4 | 5.50 | 91 | 88.3 | –
COc1cc2c(cc1OC)C(=O)C(CC1CCN(Cc3ccccc3)CC1)C2 (configuration not stated) [DONEPEZIL] | – | – | – | – | – | – | – | – | – | – | – | – | Not Active
CCN(CCCCOc1ccc(C(=O)/C=C/c2ccc(N(C)C)cc2)c(O)c1)Cc1ccc(N(C)C)cc1 | 1.5 | 5.87 | 4.16 | 5.71 | 5.62 | 4.76 | 7.2 | – | 91.6 | 5.68 | 91.7 | 78.8 | –
CCN(CC)CCCOc1ccc(C(=O)/C=C/c2ccc(N(C)C)cc2)c(O)c1 | 1.2 | 5.65 | < 3.30 | 5.87 | 5.39 | 4.33 | 11.5 | 64.1 | – | – | – | – | –
CCN(CCCOc1ccc(C(=O)/C=C/c2ccc(N(C)C)cc2)c(O)c1)Cc1ccccc1N(C)C | 2.1 | 6.68 | 3.47 | 5.80 | 5.49 | 4.63 | 7.4 | – | 96.6 | 5.90 | 94.8 | 89.5 | –
CCN(CCCCCCOc1ccc(C(=O)/C=C/c2ccc(N(C)C)cc2)c(O)c1)Cc1ccccc1N(C)C | 2 | 6.51 | 3.37 | 5.61 | 5.68 | 4.42 | 18 | – | 87.9 | 5.99 | 96.5 | 83.4 | –
